Measurements gathered from unrelated publications.
Each line is one published result; the experiments were not run side by side.
Organism: Pseudomonas aeruginosa
Effect on: microbial growth

CC(C)Oc1c(NC(=O)c2ccc(NC(=O)[C@H](CC(N)=O)NC(=O)c3ccc(NC(=O)c4ccccc4[N+](=O)[O-])cc3)cc2)ccc(C(=O)Nc2ccc(C(=O)O)cc2)c1O
MIC (PA14): > 64 µg/mL

CN(C)c1nc(NC(=O)CNC(C)(C)C)c(O)c2c1C[C@H]1C[C@H]3[C@H](N(C)C)C(O)=C(C(N)=O)C(=O)[C@@]3(O)C(O)=C1C2=O.Cl
MIC (broth dilution; ATCC27853): > 32 µg/mL

O=c1cc(-c2ccc(O)cc2)oc2cc(O)cc(O)c12
MIC (broth dilution; PAO1): 128 µg/mL

O=C(Nc1ccc([N+](=O)[O-])cc1F)c1ccccc1O
MIC (broth dilution; ATCC27853): > 64 µg/mL

CCCc1nc(N(C)C)c2c(c1O)C(=O)C1=C(O)[C@]3(O)C(=O)C(C(N)=O)=C(O)[C@@H](N(C)C)[C@@H]3C[C@@H]1C2.Cl.Cl
MIC (broth dilution; ATCC27853): > 32 µg/mL

CCCCCCC#Cc1cncc(-c2nnc(SCc3ccc([N+](=O)[O-])o3)n2C)c1
MIC: ≥ 20 µg/mL

CN(C)[C@@H]1C(O)=C(C(N)=O)C(=O)[C@@]2(O)C(O)=C3C(=O)c4c(O)c(N)nc(F)c4C[C@H]3C[C@@H]12.Cl.Cl
MIC (broth dilution; ATCC27853): 4 µg/mL

Cc1ccccc1NCc1ccc(Oc2ccccn2)cc1
MIC: > 50 µg/mL

CC(C)Oc1c(NC(=O)c2ccc(NC(=O)[C@H](CC(N)=O)NC(=O)c3ccc(NC(=O)c4ccc(NC(N)=O)cc4)cc3)cc2)ccc(C(=O)Nc2ccc(C(=O)O)cc2)c1O
MIC (PA14): > 64 µg/mL

Clc1ccccc1NCc1ccc(Oc2ccccn2)cc1
MIC: > 25 µg/mL

Cc1c(CN(C)C(=O)/C=C/c2cnc3c(c2)CC(NC(=O)OC(C)(C)C)C(=O)N3)oc2ccccc12 (centres unmarked)
MIC (broth dilution; PA01): > 32 µg/mL

CC1(C)SC2C(NC(=O)C(NC(=O)C3=C(O)C4(CC4)NC3=O)c3ccccc3)C(=O)N2C1C(=O)O (centres unmarked)
MIC: 25 µg/mL

O=C(O)c1cn(C2CC2)c2cc(N3CCNCC3)c(F)cc2c1=O
MIC (broth dilution; ATCC27853): 16 µg/mL

CCCCCCC/C=C/C(=O)N1C(=O)/C(=C(/C)O)C(=O)C1CCCCN (centres unmarked)
MIC (PA01): > 200 µg/mL

NC1CCCCc2c1[nH]c1ccc(Br)cc21 (centres unmarked)
MIC (broth dilution; PAO1; 18 h): 128 µg/mL

CCCCCCC#Cc1cncc(-c2nnc(SCc3ccc(Cl)cc3)n2C2CC2)c1
MIC: ≥ 20 µg/mL

CN(C)[C@@H]1C(O)=C(C(N)=O)C(=O)[C@@]2(O)C(O)=C3C(=O)c4c(cc5ccc(CN6CCCC6)cc5c4O)C[C@H]3C[C@@H]12
MIC (broth dilution; ATCC27853): 32 µg/mL

CC(C)Oc1c(NC(=O)c2ccc(NC(=O)[C@H](CC(N)=O)NC(=O)c3ccc(NC(=O)c4ccc(C#N)cc4)cc3)cc2)ccc(C(=O)N[C@@H]2CONC2=O)c1O
MIC (PA14): > 64 µg/mL

CC1(C)S[C@@H]2[C@H](NC(=O)C(C(=O)O)c3ccccc3)C(=O)N2[C@H]1C(=O)O (some centres unmarked)
MIC (broth dilution): > 200 µM

COc1c(C)c(OC(C)=O)c(C)c(OC(C)=O)c1C(=O)/C=C/c1ccccc1
MIC (broth dilution; ATCC27853): 5000 µg/mL

CC1(C)SC2C(NC(=O)C(NC(=O)C3=C(O)C(Cc4ccc(O)cc4)NC3=O)c3ccccc3)C(=O)N2C1C(=O)O (centres unmarked)
MIC: 25 µg/mL

Cc1ccc(C)n1-c1ccc(-c2n[nH]c(=S)[nH]2)cc1
MIC (broth dilution; ATCC10145; 18 h): 8 µg/mL

CN(C)c1c2c(c(O)c3cc(F)ccc13)C(=O)C1=C(O)[C@]3(O)C(=O)C(C(N)=O)=C(O)[C@@H](N(C)C)[C@@H]3C[C@@H]1C2
MIC (broth dilution; ATCC27853): > 32 µg/mL

COc1c(C)c(OS(=O)(=O)c2ccc3ccccc3c2)c(C)c(OS(=O)(=O)c2ccc3ccccc3c2)c1C(=O)/C=C/c1ccccc1
MIC (broth dilution; ATCC27853): 5000 µg/mL

CC(C)Oc1c(NC(=O)c2ccc(NC(=O)[C@H](CC(N)=O)NC(=O)c3ccc(NC(=O)C(C)Sc4ccc(C#N)cc4)cc3)cc2)ccc(C(=O)Nc2ccc(C(=O)O)cc2)c1O (some centres unmarked)
MIC (PA14): > 64 µg/mL

COc1c(C)c(OS(=O)(=O)c2ccc3ccccc3c2)c(C)c(O)c1C(=O)/C=C/c1ccccc1
MIC (broth dilution; ATCC27853): 5000 µg/mL

Cc1ccc(C)n1-c1ccc(-c2nnco2)cc1
MIC (broth dilution; ATCC10145; 18 h): 4 µg/mL

C[C@H]1COc2c(N3CCN(C)CC3)c(F)cc3c(=O)c(C(=O)O)cn1c23
MIC (agar dilution; PAO1): 4 µg/mL

CC(C)Oc1c(NC(=O)c2ccc(NC(=O)[C@H](CC(N)=O)NC(=O)c3ccc(C#Cc4ccc(C#N)cc4)cc3)cc2)ccc(C(=O)Nc2ccc(C(=O)O)cc2)c1O
MIC (PA14): > 64 µg/mL

O=C(CCc1cc(O)c(O)c(O)c1)NCCCCCCCC[P+](c1ccccc1)(c1ccccc1)c1ccccc1.[Br-]
MIC (broth dilution; ATCC27853; 18 h): > 32 µg/mL

CN(C)[C@@H]1C(O)=C(C(N)=O)C(=O)[C@@]2(O)C(O)=C3C(=O)c4c(O)cncc4C[C@H]3C[C@@H]12.Cl.Cl
MIC (broth dilution; ATCC27853): 8 µg/mL

CC1=NN(CNc2ccc(C(=O)O)cc2)C(=O)C1=NNn1c(-c2ccccc2)nc2ccccc2c1=O
MIC (broth dilution; 24 h): 50.5 µM

O=[N+]([O-])c1ccc(-c2nc3cccc(O)c3[nH]2)o1
MIC (broth dilution; ATCC27853): > 64 µg/mL

O=C(CCCCCCCCCC[P+](c1ccccc1)(c1ccccc1)c1ccccc1)Nc1ccc(O)c(O)c1.[Br-]
MIC (broth dilution; ATCC27853; 18 h): > 32 µg/mL

O=C1NN=C(N=Cc2ccc(O)cc2O)C1=NNn1c(-c2ccccc2)nc2ccccc2c1=O
MIC (broth dilution; 24 h): 53.5 µM

CCCCCCC/C=C/C(=O)N1C(=O)/C(=C(\O)c2ccccc2)C(=O)C1CC(C)C (centres unmarked)
MIC (PA01): > 200 µg/mL

CC(C)Oc1c(NC(=O)c2ccc(NC(=O)[C@H](CC(N)=O)NC(=O)c3ccc(NC(=O)c4ccc(C#N)cc4)cc3)cc2)ccc(C(=O)Nc2ccc(C(=O)O)cc2)c1O
MIC (PA14): 2 µg/mL

O=[N+]([O-])c1ccc(O)c2ncccc12
MIC (broth dilution; ATCC27853): 16 µg/mL

Cc1ccc2nc(-c3ccc([N+](=O)[O-])cc3)n(Cc3ccccc3)c2c1
MIC (broth dilution; ATCC27853): 128 µg/mL

CN(C)CC(C)(C)CNc1nc(F)c2c(c1O)C(=O)C1=C(O)[C@]3(O)C(=O)C(C(N)=O)=C(O)[C@@H](N(C)C)[C@@H]3C[C@@H]1C2.Cl
MIC (broth dilution; ATCC27853): 32 µg/mL

CC(C)Oc1c(NC(=O)c2ccc(NC(=O)[C@H](CC(N)=O)NC(=O)c3ccc(NC(=O)c4ccc(C#N)cc4)cc3)cc2)ccc(C(=O)NC2CCNCC2)c1O
MIC (PA14): > 64 µg/mL

O=C(O)c1cn(C2CC2)c2cc(N3CCNCC3)c(F)cc2c1=O
MIC (broth dilution; ATCC10145; 18 h): > 5 µg/mL

[H]/N=C(/N)N[C@H]1[C@H](O)[C@@H](O)[C@H](O[C@@H]2O[C@@H](C)[C@](O)(C=O)[C@H]2O[C@@H]2O[C@@H](CO)[C@H](O)[C@@H](O)[C@@H]2NC)[C@@H](N/C(N)=N\[H])[C@@H]1O
MIC (broth dilution; PAO1): 64 µg/mL

CC(C)Oc1c(NC(=O)c2ccc(NC(=O)[C@H](CC(N)=O)NC(=O)c3ccc(NC(=O)c4ccc([N+](=O)[O-])c5cccnc45)cc3)cc2)ccc(C(=O)Nc2ccc(C(=O)O)cc2)c1O
MIC (PA14): > 64 µg/mL

CCCCCCC/C=C/C(=O)N1C(=O)/C(=C(/C)O)C(=O)C1Cc1ccc(O)cc1 (centres unmarked)
MIC (PA01): > 200 µg/mL

CC[C@H]1OC(=O)[C@H](C)[C@@H](O[C@H]2C[C@@](C)(OC)[C@@H](O)[C@H](C)O2)[C@H](C)[C@@H](O[C@@H]2O[C@H](C)C[C@H](N(C)C)[C@H]2O)[C@](C)(O)C[C@@H](C)CN(C)[C@H](C)[C@@H](O)[C@]1(C)O
MIC (broth dilution): 100 µg/mL

CC(=O)NC1CN(Cc2ccc3cc4c(c(O)c3c2)C(=O)C2=C(O)[C@]3(O)C(=O)C(C(N)=O)=C(O)[C@@H](N(C)C)[C@@H]3C[C@@H]2C4)C1
MIC (broth dilution; ATCC27853): 32 µg/mL

CC1=NN(CNc2ccccc2[N+](=O)[O-])C(=O)C1=NNn1c(-c2ccccc2)nc2ccccc2c1=O
MIC (broth dilution; 24 h): 50.4 µM

CN(C)[C@@H]1C(O)=C(C(N)=O)C(=O)[C@@]2(O)C(O)=C3C(=O)c4c(O)c(NCC(C)(C)CN5CCCC5)nc(Cl)c4C[C@H]3C[C@@H]12.Cl
MIC (broth dilution; ATCC27853): 32 µg/mL

CC1(C)SC2C(NC(=O)C(NC(=O)C3=C(O)C(Cc4ccc(F)cc4)NC3=O)c3ccccc3)C(=O)N2C1C(=O)O (centres unmarked)
MIC: 25 µg/mL
